Measurements published in ChEMBL document CHEMBL1240446, “Synthesis and biological activities of novel amine-derived bis-azoles as potential antibacterial and antifungal agents” (2010).
In brackets after ≈: the same amount, converted by molar mass.

How the values were obtained:
Type in all cases: functional
Pseudomonas aeruginosa = assay: Antibacterial activity against Pseudomonas aeruginosa ATCC 27853 after 24 hrs by micro-broth dilution method; settings: ATCC 27853, 24 h
Summary of the method: (§1)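 MIC by broth microdilution following NCCLS methods. Inoculum adjusted in sterile saline to 1×10^4–1×10^5 CFU. Compounds from DMSO stocks, two-fold serial dilutions in Mueller-Hinton broth at 256 down to 0.25 µg/mL. Incubation 37 °C, 24 h. DMSO solvent control at matching dilutions. Growth read visually and spectrophotometrically. MIC is the lowest concentration arresting growth.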

Bacillus subtilis = assay: Antibacterial activity against Bacillus subtilis ATCC 21216 after 24 hrs by micro-broth dilution method; settings: ATCC 21216, 24 h; summary of the method: as §1
Candida albicans = assay: Antifungal activity against Candida albicans ATCC 76615 after 24 hrs by micro-broth dilution method; settings: ATCC 76615, 24 h
Summary of the method: (§2)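 Broth microdilution per NCCLS. Spore suspension in sterile distilled water, taken from 1-day-old cultures on Sabouraud agar, final 1–5×10^3 spores/mL. Compounds diluted from stocks in RPMI 1640 to eleven concentrations, 0.25–256 µg/mL. Incubation 35 °C, 24 h. Growth scored visually and spectrophotometrically. MIC is the lowest concentration arresting fungal growth.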

Escherichia coli = assay: Antibacterial activity against Escherichia coli ATCC 25922 after 24 hrs by micro-broth dilution method; settings: ATCC 25922, 24 h; summary of the method: as §1
Aspergillus fumigatus = assay: Antifungal activity against Aspergillus fumigatus ATCC 96918 after 24 hrs by micro-broth dilution method; settings: ATCC 96918, 24 h; summary of the method: as §2
Bacillus = assay: Antibacterial activity against Bacillus proteus ATCC 13315 after 24 hrs by micro-broth dilution method; settings: ATCC 13315, 24 h; summary of the method: as §1
Staphylococcus aureus [1] = assay: Antibacterial activity against methicillin-resistant Staphylococcus aureus N315 after 24 hrs by micro-broth dilution method; settings: N315, 24 h
Summary of the method: (§3)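 Broth microdilution per NCCLS in Mueller-Hinton broth. Inoculum adjusted in sterile saline to 1×10^4–1×10^5 CFU. Compounds taken from DMSO stocks and serially diluted two-fold to final 256–0.25 µg/mL (11 levels). Incubation 37 °C, 24 h, with a DMSO solvent control. Growth read visually and spectrophotometrically. MIC is the lowest concentration that arrests growth.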

Staphylococcus aureus [2] = assay: Antibacterial activity against Staphylococcus aureus ATCC 29213 after 24 hrs by micro-broth dilution method; settings: ATCC 29213, 24 h; summary of the method: as §3

Structure (SMILES) | MIC (Pseudomonas aeruginosa) [µg/mL] | MIC (Bacillus subtilis) [µg/mL] | MIC (Candida albicans) [µg/mL] | MIC (Escherichia coli) [µg/mL] | MIC (Aspergillus fumigatus) [µg/mL] | MIC (Bacillus) [µg/mL] | MIC (Staphylococcus aureus [1]) [µg/mL] | MIC (Staphylococcus aureus [2]) [µg/mL]
Cl.Fc1ccc(CN(CCn2cncn2)CCn2cncn2)c(F)c1 | 8 | 32 | 32 | 64 | 256 | 256 | > 256 | 64
Fc1ccc(CN(CCn2cncn2)CCn2cncn2)c(F)c1.O=[N+]([O-])O | 16 | 32 | 64 | 128 | > 256 | > 256 | > 256 | 128
Cl.Fc1ccc(CN(CCn2cnc3ccccc32)CCn2cnc3ccccc32)c(F)c1 | > 256 | > 256 | > 256 | > 256 | > 256 | 64 | 128 | 32
Clc1ccc(CN(CCn2ccnc2)CCn2ccnc2)cc1Cl.O=[N+]([O-])O | 64 | 16 | > 256 | 4 | 64 | 32 | 16 | 16
Clc1ccccc1CN(CCn1cncn1)CCn1cncn1 | 128 (≈ 386 µM) | > 256 | > 256 | 256 (≈ 772 µM) | > 256 | > 256 | > 256 | > 256
Clc1ccc(CN(CCn2cncn2)CCn2cncn2)c(Cl)c1 | 32 (≈ 87.4 µM) | > 256 | 0.25 (≈ 0.683 µM) | 64 (≈ 175 µM) | > 256 | 16 (≈ 43.7 µM) | 256 (≈ 699 µM) | 64 (≈ 175 µM)
OCCN(CCO)Cc1ccc(Cl)c(Cl)c1 | > 256 | 128 (≈ 485 µM) | > 256 | 128 (≈ 485 µM) | > 256 | 128 (≈ 485 µM) | > 256 | 256 (≈ 969 µM)
Cl.Clc1ccc(CN(CCn2cncn2)CCn2cncn2)c(Cl)c1 | 16 | 128 | 0.25 | 32 | 128 | 4 | 128 | 16
Clc1ccc(CN(CCn2ccnc2)CCn2ccnc2)c(Cl)c1 | 4 (≈ 11 µM) | 32 (≈ 87.8 µM) | 128 (≈ 351 µM) | 16 (≈ 43.9 µM) | > 256 | 32 (≈ 87.8 µM) | 16 (≈ 43.9 µM) | 8 (≈ 22 µM)
Clc1ccc(CN(CCn2cncn2)CCn2cncn2)cc1 | 16 (≈ 48.2 µM) | > 256 | > 256 | 256 (≈ 772 µM) | > 256 | 128 (≈ 386 µM) | > 256 | > 256
Fc1ccc(CN(CCn2cnc3ccccc32)CCn2cnc3ccccc32)c(F)c1.O=[N+]([O-])O | > 256 | > 256 | > 256 | > 256 | > 256 | 128 | 256 | 128
OCCN(CCO)Cc1ccccc1Cl | > 256 | > 256 | > 256 | > 256 | > 256 | 256 (≈ 1110 µM) | > 256 | > 256
Cc1cc2ncn(CCN(CCn3cnc4cc(C)c(C)cc43)Cc3ccc(Cl)cc3Cl)c2cc1C | 128 (≈ 246 µM) | 64 (≈ 123 µM) | > 256 | 16 (≈ 30.7 µM) | > 256 | 32 (≈ 61.5 µM) | > 256 | 128 (≈ 246 µM)
Fc1ccc(CN(CCn2ccnc2)CCn2ccnc2)c(F)c1.O=[N+]([O-])O | 64 | 16 | 128 | 32 | > 256 | 64 | 32 | 32
Clc1ccc(CN(CCn2ccnc2)CCn2ccnc2)cc1Cl | 64 (≈ 176 µM) | 16 (≈ 43.9 µM) | > 256 | 16 (≈ 43.9 µM) | 64 (≈ 176 µM) | 64 (≈ 176 µM) | 32 (≈ 87.8 µM) | 16 (≈ 43.9 µM)
OC(Cn1cncn1)(Cn1cncn1)c1ccc(F)cc1F [FLUCONAZOLE] | – | – | 0.5 (≈ 1.63 µM) | – | 256 (≈ 836 µM) | – | – | –
Cl.Fc1ccc(CN(CCn2ccnc2)CCn2ccnc2)c(F)c1 | 64 | 8 | 128 | 16 | > 256 | 32 | 16 | 16
Fc1ccc(CN(CCn2cncn2)CCn2cncn2)c(F)c1 | 8 (≈ 24 µM) | 64 (≈ 192 µM) | > 256 | 64 (≈ 192 µM) | > 256 | > 256 | > 256 | 128 (≈ 384 µM)

Structure (SMILES) | MIC (Pseudomonas aeruginosa) [µg/mL] | MIC (Bacillus subtilis) [µg/mL] | MIC (Candida albicans) [µg/mL] | MIC (Escherichia coli) [µg/mL] | MIC (Aspergillus fumigatus) [µg/mL] | MIC (Bacillus) [µg/mL] | MIC (Staphylococcus aureus [1]) [µg/mL] | MIC (Staphylococcus aureus [2]) [µg/mL]
OCCN(CCO)Cc1ccc(Cl)cc1 | 256 (≈ 1110 µM) | > 256 | > 256 | 256 (≈ 1110 µM) | > 256 | 256 (≈ 1110 µM) | > 256 | > 256
Cl.Clc1ccc(CN(CCn2ccnc2)CCn2ccnc2)c(Cl)c1 | 4 | 8 | 64 | 16 | > 256 | 32 | 8 | 4
Cl.Clc1ccc(CN(CCn2ccnc2)CCn2ccnc2)cc1Cl | 32 | 4 | > 256 | 4 | 32 | 16 | 8 | 4
Clc1ccc(CN(CCn2cncn2)CCn2cncn2)cc1Cl | 64 (≈ 175 µM) | 32 (≈ 87.4 µM) | > 256 | 32 (≈ 87.4 µM) | > 256 | 0.5 (≈ 1.37 µM) | 256 (≈ 699 µM) | 64 (≈ 175 µM)
Clc1ccc(CN(CCn2ccnc2)CCn2ccnc2)cc1 | 64 (≈ 194 µM) | 64 (≈ 194 µM) | > 256 | 32 (≈ 97 µM) | > 256 | 128 (≈ 388 µM) | 64 (≈ 194 µM) | 64 (≈ 194 µM)
O=C(N[C@H](CO)[C@H](O)c1ccc([N+](=O)[O-])cc1)C(Cl)Cl [CHLORAMPHENICOL] | 64 (≈ 198 µM) | 8 (≈ 24.8 µM) | – | 8 (≈ 24.8 µM) | – | 8 (≈ 24.8 µM) | 16 (≈ 49.5 µM) | 8 (≈ 24.8 µM)
Clc1ccc(CN(CCn2cncn2)CCn2cncn2)c(Cl)c1.O=[N+]([O-])O | 16 | 128 | 0.25 | 64 | 128 | 8 | 256 | 32
Clc1ccc(CN(CCn2ccnc2)CCn2ccnc2)c(Cl)c1.O=[N+]([O-])O | 4 | 16 | 128 | 32 | > 256 | 64 | 16 | 16
Clc1ccc(CN(CCn2cnc3ccccc32)CCn2cnc3ccccc32)c(Cl)c1 | 32 (≈ 68.9 µM) | 32 (≈ 68.9 µM) | > 256 | 128 (≈ 276 µM) | > 256 | 32 (≈ 68.9 µM) | 64 (≈ 138 µM) | 32 (≈ 68.9 µM)
Clc1ccc(CN(CCn2cncn2)CCn2cncn2)cc1Cl.O=[N+]([O-])O | 64 | 16 | 256 | 32 | > 256 | 0.25 | 64 | 16
Fc1ccc(CN(CCn2cnc3ccccc32)CCn2cnc3ccccc32)c(F)c1 | > 256 | 64 (≈ 148 µM) | > 256 | 128 (≈ 297 µM) | > 256 | 64 (≈ 148 µM) | > 256 | 64 (≈ 148 µM)
Clc1ccccc1CN(CCn1ccnc1)CCn1ccnc1 | 256 (≈ 776 µM) | > 256 | > 256 | 16 (≈ 48.5 µM) | > 256 | > 256 | 256 (≈ 776 µM) | 128 (≈ 388 µM)
CCn1cc(C(=O)O)c(=O)c2cc(F)c(N3CCNCC3)cc21 [NORFLOXACIN] | 2 (≈ 6.26 µM) | 1 (≈ 3.13 µM) | – | 0.5 (≈ 1.57 µM) | – | 1 (≈ 3.13 µM) | 0.25 (≈ 0.783 µM) | 0.25 (≈ 0.783 µM)
OCCN(CCO)Cc1cccc(Cl)c1 | > 256 | > 256 | > 256 | > 256 | > 256 | > 256 | > 256 | > 256
Fc1ccc(CN(CCn2ccnc2)CCn2ccnc2)c(F)c1 | 128 (≈ 386 µM) | 32 (≈ 96.6 µM) | > 256 | 64 (≈ 193 µM) | > 256 | 64 (≈ 193 µM) | 32 (≈ 96.6 µM) | 32 (≈ 96.6 µM)
Clc1cccc(CN(CCn2cncn2)CCn2cncn2)c1 | 16 (≈ 48.2 µM) | > 256 | > 256 | > 256 | > 256 | 32 (≈ 96.4 µM) | 256 (≈ 772 µM) | 256 (≈ 772 µM)
Clc1cccc(CN(CCn2ccnc2)CCn2ccnc2)c1 | 32 (≈ 97 µM) | 128 (≈ 388 µM) | > 256 | 32 (≈ 97 µM) | > 256 | 64 (≈ 194 µM) | > 256 | 64 (≈ 194 µM)
